Source: ChEMBL document CHEMBL1133638, “Synthesis and biological activity of a novel 11a-homo (cyclohexyl) prostaglandin” (J Med Chem, 2000)

How the values were obtained:
[1] = Evaluated for its concentration at which 50% of maximal stimulation of phosphoinositide turnover was observed; type: functional, Mus musculus
Summary of the method: (§1)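 Swiss 3T3 mouse fibroblasts with FP receptors, confluent, labelled 24-30 h at 37 °C with 1.0-1.5 μCi [3H]-myo-inositol in DMEM. Rinsed into DMEM/F-12 with 10 mM LiCl, then agonist or solvent for 60 min at 37 °C, triplicate. Stopped with ice-cold 0.1 M formic acid. Total [3H]IPs isolated on anion-exchange resin and counted.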

Mus musculus [2] = organism: Mus musculus; test: Evaluated for percent maximum response relative to cloprostenol (n=2); type: functional; summary of the method: as §1
Mus musculus [3] = organism: Mus musculus; test: Evaluated for percent maximum response relative to cloprostenol (n = 105); type: functional; summary of the method: as §1
Mus musculus [4] = organism: Mus musculus; test: Evaluated for percent maximum response relative to cloprostenol (n=11); type: functional; summary of the method: as §1

EC50 [1] [µM]	Compound	Max response (Mus musculus [2]) [%]	Max response (Mus musculus [3]) [%]	Max response (Mus musculus [4]) [%]
0.319	O=C(O)CCC/C=C\C[C@@H]1[C@@H](/C=C/[C@@H](O)COc2cccc(Cl)c2)[C@H](O)CC[C@@H]1O	72	–	–
2.75	O=C(O)CCC/C=C\C[C@@H]1[C@@H](/C=C/[C@H](O)COc2cccc(Cl)c2)[C@H](O)CC[C@@H]1O	50	–	–
0.001	O=C(O)CCC/C=C\CC1C(O)CC(O)C1/C=C/C(O)COc1cccc(Cl)c1 (stereo not drawn) [CLOPROSTENOL]	–	100	–
0.023	CCCCC[C@H](O)/C=C/[C@@H]1[C@@H](C/C=C\CCCC(=O)O)[C@@H](O)C[C@H]1O [DINOPROST]	–	–	91
